In ChEMBL document CHEMBL5046217, “Discovery of New Imidazo[2,1-b]thiazole Derivatives as Potent Pan-RAF Inhibitors with Promising In Vitro and In Vivo Anti-melanoma Activity” (J Med Chem, 2021):

Tests used:
[1] = Stability in human plasma assessed as parent compound remaining at 10 uM measured after 30 mins by LC-MS analysis; type: ADME, cell-free; conditions: read-out: Stability
Outline: (§1)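 About 10 μM compound shaken in human or rat plasma at 37 °C for 30 and 120 min. Acetonitrile added, samples centrifuged at 4 °C, and remaining parent in the supernatant quantified by LC−MS. Procaine and diltiazem run as references.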

[2] = target: RAF proto-oncogene serine/threonine-protein kinase (Homo sapiens, UniProt P04049); assay: Inhibition of human wild type CRAF using myelin basic protein as substrate in presence of [gamma-33P]ATP incubated for 40 mins by scintillation counting method
Sequence of RAF proto-oncogene serine/threonine-protein kinase (P04049 whole entry): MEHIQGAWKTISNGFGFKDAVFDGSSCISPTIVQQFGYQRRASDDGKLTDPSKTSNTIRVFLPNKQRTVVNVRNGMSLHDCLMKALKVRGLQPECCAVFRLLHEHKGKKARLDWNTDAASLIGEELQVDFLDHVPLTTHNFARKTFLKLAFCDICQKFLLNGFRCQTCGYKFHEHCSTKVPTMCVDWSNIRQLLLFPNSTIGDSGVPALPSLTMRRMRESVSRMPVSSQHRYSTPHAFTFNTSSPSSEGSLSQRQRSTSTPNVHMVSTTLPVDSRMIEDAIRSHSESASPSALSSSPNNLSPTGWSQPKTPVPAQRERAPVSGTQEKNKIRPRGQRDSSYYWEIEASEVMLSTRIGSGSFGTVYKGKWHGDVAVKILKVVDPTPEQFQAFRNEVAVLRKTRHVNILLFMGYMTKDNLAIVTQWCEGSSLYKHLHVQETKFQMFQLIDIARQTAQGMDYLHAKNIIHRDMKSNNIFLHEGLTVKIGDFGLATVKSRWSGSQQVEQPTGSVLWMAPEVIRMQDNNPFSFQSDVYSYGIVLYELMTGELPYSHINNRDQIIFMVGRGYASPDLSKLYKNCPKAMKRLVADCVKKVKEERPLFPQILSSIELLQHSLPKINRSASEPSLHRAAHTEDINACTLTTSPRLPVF

[3] = target: Mitogen-activated protein kinase 11 (Homo sapiens, UniProt Q15759); assay: Inhibition of MAPK11 (unknown origin) incubated for 1 hr by qPCR analysis
Outline: (§2)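 Competition binding assay. Kinases were either T7-phage-tagged (grown in an E. coli BL21-derived host) or expressed in HEK-293 cells and DNA-tagged. […] Bound kinase was eluted with non-biotinylated ligand and quantified by qPCR.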

[4] = Oral bioavailability in Sprague-Dawley rat at 5 mg/kg by LC-MS/MS analysis; type: ADME, organism-based; conditions: in vivo
Outline: (§3)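 Male SD rats, 7−8 weeks, 250−300 g, three per group, dosed 5 mg/kg IV or PO. Vehicle was 5% DMSO/40% PEG400/55% water. Rats fasted 16 h before oral dosing. Samples taken every 30 min and measured by LC/MS/MS with carbamazepine as internal standard. Parameters from non-compartmental analysis of plasma concentration–time profiles.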

[5] = target: Mitogen-activated protein kinase kinase kinase 20 (Homo sapiens, UniProt Q9NYL2); assay: Inhibition of ZAK (unknown origin) incubated for 1 hr by qPCR analysis; outline: as §2
[6] = Apparent permeability across basolateral to apical side in human Caco-2 cells at 5 uM measured every 15 mins for 1 hr by LC-MS/MS analysis; type: ADME, cell-based
[7] = Volume of distribution in Sprague-Dawley rat at 5 mg/kg, iv by LC-MS/MS analysis; type: ADME, organism-based; conditions: in vivo; outline: as §3
[8] = Stability in rat plasma assessed as parent compound remaining at 10 uM measured after 30 mins by LC-MS analysis; type: ADME, cell-free; conditions: read-out: Stability; outline: as §1
[9] = target: Mitogen-activated protein kinase 14 (Homo sapiens, UniProt Q16539); assay: Inhibition of MAPK14 (unknown origin) incubated for 1 hr by qPCR analysis; outline: as §2
Sequence of Mitogen-activated protein kinase 14 (Q16539 whole entry): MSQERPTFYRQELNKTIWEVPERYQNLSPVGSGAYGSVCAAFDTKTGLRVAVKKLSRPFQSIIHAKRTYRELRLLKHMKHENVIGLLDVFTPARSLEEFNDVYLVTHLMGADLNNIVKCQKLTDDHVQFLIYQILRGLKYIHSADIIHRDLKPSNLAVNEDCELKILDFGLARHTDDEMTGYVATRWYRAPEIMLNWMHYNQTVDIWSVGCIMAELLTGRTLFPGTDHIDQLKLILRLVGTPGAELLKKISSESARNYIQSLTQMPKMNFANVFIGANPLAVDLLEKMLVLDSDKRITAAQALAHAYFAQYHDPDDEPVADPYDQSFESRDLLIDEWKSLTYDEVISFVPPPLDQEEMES

[10] = Tmax in Sprague-Dawley rat at 5 mg/kg, po by LC-MS/MS analysis; type: ADME, organism-based; conditions: in vivo; outline: as §3
[11] = Half life in Sprague-Dawley rat at 5 mg/kg, iv by LC-MS/MS analysis; type: ADME, organism-based; conditions: in vivo
Outline: (§4)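 Male SD rats (7–8 weeks, 250–300 g), three per group, were dosed at 5 mg/kg i.v. or p.o. in 5% DMSO/40% PEG400/55% water. Rats were fasted 16 h before oral dosing. Serum was sampled every 30 min and measured by LC/MS/MS with carbamazepine as internal standard. Parameters came from non-compartmental analysis.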

[12] = target: Fibroblast growth factor receptor 1 (Homo sapiens, UniProt P11362); assay: Inhibition of FGFR1 (unknown origin) incubated for 1 hr by qPCR analysis
Sequence of Fibroblast growth factor receptor 1 (P11362 whole entry): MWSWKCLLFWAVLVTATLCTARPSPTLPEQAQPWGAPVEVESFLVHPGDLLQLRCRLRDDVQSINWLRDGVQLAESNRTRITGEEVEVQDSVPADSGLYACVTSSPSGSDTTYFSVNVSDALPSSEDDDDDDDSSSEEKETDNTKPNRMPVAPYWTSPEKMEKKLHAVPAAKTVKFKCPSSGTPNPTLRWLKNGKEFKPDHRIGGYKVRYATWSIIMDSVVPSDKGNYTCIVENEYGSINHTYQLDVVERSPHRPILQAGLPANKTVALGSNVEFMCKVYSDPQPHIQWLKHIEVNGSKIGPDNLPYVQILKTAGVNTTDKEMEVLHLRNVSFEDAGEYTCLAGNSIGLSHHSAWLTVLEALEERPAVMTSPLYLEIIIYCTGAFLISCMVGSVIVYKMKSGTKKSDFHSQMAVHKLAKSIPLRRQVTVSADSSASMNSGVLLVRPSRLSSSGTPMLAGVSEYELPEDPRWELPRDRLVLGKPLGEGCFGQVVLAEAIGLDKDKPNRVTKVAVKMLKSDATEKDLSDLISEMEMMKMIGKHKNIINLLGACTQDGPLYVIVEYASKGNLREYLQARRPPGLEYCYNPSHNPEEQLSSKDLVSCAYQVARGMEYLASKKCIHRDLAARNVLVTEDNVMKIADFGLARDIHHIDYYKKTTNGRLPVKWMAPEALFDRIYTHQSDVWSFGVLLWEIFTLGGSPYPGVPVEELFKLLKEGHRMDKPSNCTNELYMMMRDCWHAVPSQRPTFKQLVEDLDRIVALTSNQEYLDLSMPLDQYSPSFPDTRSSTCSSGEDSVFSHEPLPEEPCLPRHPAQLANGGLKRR

[13] = Stability in rat plasma assessed as parent compound remaining at 10 uM measured after 120 mins by LC-MS analysis; type: ADME, cell-free; conditions: read-out: Stability; outline: as §1
[14] = target: Homeodomain-interacting protein kinase 1 (Homo sapiens, UniProt Q86Z02); assay: Inhibition of HIPK1 (unknown origin) incubated for 1 hr by qPCR analysis; outline: as §2
Sequence of Homeodomain-interacting protein kinase 1 (Q86Z02 whole entry): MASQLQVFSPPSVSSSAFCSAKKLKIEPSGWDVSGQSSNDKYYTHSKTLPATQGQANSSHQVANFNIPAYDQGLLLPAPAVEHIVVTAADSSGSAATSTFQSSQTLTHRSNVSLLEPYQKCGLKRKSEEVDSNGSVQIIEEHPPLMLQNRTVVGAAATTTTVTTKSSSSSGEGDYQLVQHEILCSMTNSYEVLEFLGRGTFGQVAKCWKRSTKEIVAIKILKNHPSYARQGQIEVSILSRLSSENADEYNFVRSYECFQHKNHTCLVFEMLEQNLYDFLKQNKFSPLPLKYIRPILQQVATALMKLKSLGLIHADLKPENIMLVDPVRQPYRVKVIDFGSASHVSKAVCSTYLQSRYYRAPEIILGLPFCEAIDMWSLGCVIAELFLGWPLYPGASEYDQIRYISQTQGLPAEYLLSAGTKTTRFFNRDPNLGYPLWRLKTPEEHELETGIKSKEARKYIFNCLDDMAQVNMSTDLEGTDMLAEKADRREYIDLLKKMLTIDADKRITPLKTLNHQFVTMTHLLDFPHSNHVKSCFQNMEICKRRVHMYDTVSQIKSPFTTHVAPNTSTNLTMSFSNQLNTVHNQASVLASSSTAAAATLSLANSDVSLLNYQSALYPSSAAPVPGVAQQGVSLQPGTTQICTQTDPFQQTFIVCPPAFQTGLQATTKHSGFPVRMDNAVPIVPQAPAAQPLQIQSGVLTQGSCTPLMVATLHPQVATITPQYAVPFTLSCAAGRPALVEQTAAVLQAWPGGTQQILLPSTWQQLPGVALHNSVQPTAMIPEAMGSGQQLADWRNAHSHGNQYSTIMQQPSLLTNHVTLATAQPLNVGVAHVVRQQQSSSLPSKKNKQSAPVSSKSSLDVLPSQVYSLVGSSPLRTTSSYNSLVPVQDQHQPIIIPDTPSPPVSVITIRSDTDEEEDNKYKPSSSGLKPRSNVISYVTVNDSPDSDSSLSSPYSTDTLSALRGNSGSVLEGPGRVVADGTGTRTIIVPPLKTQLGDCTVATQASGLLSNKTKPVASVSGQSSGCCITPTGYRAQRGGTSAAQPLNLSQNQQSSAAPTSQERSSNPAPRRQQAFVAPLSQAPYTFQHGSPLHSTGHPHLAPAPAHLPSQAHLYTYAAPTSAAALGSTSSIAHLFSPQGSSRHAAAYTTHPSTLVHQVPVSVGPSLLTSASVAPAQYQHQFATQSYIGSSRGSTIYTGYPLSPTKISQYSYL

[15] = Stability in human plasma assessed as parent compound remaining at 10 uM measured after 120 mins by LC-MS analysis; type: ADME, cell-free; conditions: read-out: Stability; outline: as §1
[16] = Acute toxicity in Hsd:athymic nude-Foxn1nu mouse assessed as animal mortality at 500 to 1000 mg/kg; type: organism-based; conditions: in vivo, dose 500-1000 mg/kg
Outline: (§5)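 Male Hsd:Athymic Nude-Foxn1nu mice received the compound by injection at five single doses (50, 100, 250, 500 and 1000 mg/kg), with seven animals per dose group.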

[17] = target: Serine/threonine-protein kinase/endoribonuclease IRE1 (Homo sapiens, UniProt O75460); assay: Inhibition of ERN1 (unknown origin) incubated for 1 hr by qPCR analysis; outline: as §2
[18] = Acute toxicity in Hsd:athymic nude-Foxn1nu mouse at 50 to 250 mg/kg; type: organism-based; conditions: in vivo, dose 50-250 mg/kg; outline: as §5
[19] = Clearance in Sprague-Dawley rat at 5 mg/kg, iv by LC-MS/MS analysis; type: ADME, organism-based; conditions: in vivo; outline: as §4
[20] = Half life in Sprague-Dawley rat at 5 mg/kg, po by LC-MS/MS analysis; type: ADME, organism-based; conditions: in vivo; outline: as §4
[21] = target: Tyrosine-protein kinase ABL1 (Homo sapiens, UniProt P00519); assay: Inhibition of ABL1 (unknown origin) incubated for 1 hr by qPCR analysis
Sequence of Tyrosine-protein kinase ABL1 (P00519 whole entry): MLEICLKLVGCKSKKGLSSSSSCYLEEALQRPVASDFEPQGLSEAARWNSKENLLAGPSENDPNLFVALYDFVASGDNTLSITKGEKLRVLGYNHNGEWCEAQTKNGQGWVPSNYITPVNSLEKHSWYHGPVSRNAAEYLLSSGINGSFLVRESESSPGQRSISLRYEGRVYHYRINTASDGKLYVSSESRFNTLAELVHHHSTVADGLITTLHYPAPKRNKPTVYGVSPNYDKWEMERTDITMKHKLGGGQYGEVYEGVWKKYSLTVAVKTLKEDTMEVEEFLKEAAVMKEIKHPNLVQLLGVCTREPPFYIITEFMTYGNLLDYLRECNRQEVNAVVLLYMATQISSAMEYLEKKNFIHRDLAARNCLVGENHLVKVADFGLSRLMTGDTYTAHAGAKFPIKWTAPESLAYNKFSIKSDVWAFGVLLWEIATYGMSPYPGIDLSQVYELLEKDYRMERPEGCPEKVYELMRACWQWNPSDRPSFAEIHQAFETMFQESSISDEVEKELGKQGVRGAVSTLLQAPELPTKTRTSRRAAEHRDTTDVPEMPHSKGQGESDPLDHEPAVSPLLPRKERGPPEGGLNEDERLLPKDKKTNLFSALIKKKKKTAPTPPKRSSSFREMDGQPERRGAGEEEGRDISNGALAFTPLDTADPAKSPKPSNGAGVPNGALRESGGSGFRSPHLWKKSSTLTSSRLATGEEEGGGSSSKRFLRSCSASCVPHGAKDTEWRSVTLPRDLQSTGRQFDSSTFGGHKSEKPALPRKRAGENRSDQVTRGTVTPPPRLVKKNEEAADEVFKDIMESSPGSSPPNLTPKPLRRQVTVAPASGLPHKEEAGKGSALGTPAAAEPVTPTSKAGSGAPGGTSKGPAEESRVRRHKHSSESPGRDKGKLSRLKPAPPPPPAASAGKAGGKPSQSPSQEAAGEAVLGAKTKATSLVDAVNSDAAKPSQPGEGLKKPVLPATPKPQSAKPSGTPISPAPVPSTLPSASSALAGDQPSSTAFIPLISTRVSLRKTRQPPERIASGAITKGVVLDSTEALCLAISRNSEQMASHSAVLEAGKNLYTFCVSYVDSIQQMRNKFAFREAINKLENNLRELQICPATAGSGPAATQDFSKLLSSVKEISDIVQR

[22] = target: Serine/threonine-protein kinase B-raf (Homo sapiens, UniProt P15056, V600E); assay: Inhibition of human BRAF V600E mutant using myelin basic protein as substrate in presence of [gamma-33P]ATP incubated for 40 mins by scintillation counting method
Sequence of Serine/threonine-protein kinase B-raf (Homo sapiens, UniProt P15056, V600E) (P15056 2-766 V600E limits assumed): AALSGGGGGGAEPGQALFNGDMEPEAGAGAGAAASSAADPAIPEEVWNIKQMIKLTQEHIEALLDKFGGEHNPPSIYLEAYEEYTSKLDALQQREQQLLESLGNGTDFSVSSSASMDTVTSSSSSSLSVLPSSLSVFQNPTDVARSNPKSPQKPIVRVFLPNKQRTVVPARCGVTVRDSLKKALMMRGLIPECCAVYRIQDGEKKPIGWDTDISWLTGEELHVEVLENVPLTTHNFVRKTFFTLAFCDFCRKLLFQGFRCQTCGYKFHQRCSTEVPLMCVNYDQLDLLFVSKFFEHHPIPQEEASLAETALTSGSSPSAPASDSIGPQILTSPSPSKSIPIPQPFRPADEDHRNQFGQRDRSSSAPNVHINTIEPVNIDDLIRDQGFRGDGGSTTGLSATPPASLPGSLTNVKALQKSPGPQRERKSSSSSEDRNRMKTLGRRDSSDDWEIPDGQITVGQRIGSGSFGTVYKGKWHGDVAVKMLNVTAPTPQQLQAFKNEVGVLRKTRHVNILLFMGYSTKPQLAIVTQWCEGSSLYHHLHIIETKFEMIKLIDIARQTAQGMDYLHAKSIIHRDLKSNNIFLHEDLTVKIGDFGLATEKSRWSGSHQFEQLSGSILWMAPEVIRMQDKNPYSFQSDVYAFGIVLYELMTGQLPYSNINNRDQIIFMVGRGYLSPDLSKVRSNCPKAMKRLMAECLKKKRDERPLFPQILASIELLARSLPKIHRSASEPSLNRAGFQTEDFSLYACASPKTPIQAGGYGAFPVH
Outline: (§6)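 Radiometric kinase assay run at Reaction Biology. Kinase (5−10 mU) in 25 mM Tris pH 7.5, 0.02 mM EGTA, 10 mM magnesium acetate with 0.66 mg/mL myelin basic protein and [γ-33P]ATP at 1 μM ATP. Reaction started with Mg-ATP and run 40 min at room temperature, then stopped with 3% phosphoric acid. Spotted on P30 filtermat, washed, scintillation counted.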

[23] = target: T1, Receptor-type tyrosine-protein kinase FLT3 (Homo sapiens, UniProt P36888); assay: Inhibition of FLT3 (unknown origin) incubated for 1 hr by qPCR analysis; outline: as §2
T1 sequence (P36888 whole entry): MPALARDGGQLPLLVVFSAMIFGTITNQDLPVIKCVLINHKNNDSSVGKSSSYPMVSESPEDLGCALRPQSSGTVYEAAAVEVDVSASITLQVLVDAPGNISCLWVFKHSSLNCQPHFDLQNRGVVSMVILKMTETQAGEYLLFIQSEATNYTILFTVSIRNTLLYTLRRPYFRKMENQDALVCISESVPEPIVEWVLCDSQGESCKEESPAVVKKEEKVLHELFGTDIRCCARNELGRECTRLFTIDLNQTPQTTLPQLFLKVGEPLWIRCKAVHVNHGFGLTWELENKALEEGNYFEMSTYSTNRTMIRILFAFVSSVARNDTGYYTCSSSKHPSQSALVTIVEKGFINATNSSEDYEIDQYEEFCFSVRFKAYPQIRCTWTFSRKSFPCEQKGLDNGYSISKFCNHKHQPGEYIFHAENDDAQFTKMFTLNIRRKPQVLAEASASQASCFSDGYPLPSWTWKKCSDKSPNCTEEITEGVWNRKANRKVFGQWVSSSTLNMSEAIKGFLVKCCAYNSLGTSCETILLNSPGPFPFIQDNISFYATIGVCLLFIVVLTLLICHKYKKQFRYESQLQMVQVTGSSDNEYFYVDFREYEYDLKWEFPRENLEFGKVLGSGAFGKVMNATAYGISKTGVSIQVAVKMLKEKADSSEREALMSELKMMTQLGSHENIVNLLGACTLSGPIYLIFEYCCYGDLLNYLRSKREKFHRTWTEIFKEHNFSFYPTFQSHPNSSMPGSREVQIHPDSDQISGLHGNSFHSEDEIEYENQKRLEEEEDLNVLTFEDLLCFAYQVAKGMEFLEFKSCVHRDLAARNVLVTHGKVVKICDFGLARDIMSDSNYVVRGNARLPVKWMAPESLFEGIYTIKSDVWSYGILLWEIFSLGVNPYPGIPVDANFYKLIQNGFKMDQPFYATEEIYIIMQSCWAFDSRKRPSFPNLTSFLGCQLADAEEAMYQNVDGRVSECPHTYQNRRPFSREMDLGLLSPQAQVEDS

[24] = Apparent permeability across apical to basolateral side in human Caco-2 cells at 5 uM measured every 15 mins for 1 hr by LC-MS/MS analysis; type: ADME, cell-based
[25] = Cmax in Sprague-Dawley rat at 5 mg/kg, po by LC-MS/MS analysis; type: ADME, organism-based; design: route oral, dose 5 mg/kg; conditions: in vivo; outline: as §4
[26] = target: Serine/threonine-protein kinase B-raf (Homo sapiens, UniProt P15056); assay: Inhibition of human wild type BRAF using myelin basic protein as substrate in presence of [gamma-33P]ATP incubated for 40 mins by scintillation counting method; outline: as §6
[27] = target: Mitogen-activated protein kinase 8 (Homo sapiens, UniProt P45983); assay: Inhibition of MAPK8 (unknown origin) incubated for 1 hr by qPCR analysis; outline: as §2

For `CN1CCN(CCNc2nccc(-c3c(-c4cccc(O)c4)nc4sccn34)n2)S1(=O)=O`, the remaining at 0.5 h, 10 µM [1] was 97.2%, the IC50 [2] was 1.12 nM and the IC50 [3] was 820 nM. The bioavailability [4] was 6.59%, the IC50 [5] was 9010 nM and the Papp B→A at 1 h, 5 µM [6] was 21.8 ×10⁻⁶ cm/s. For the same compound, the Vd [7] was 0.578 L/kg, the remaining at 0.5 h, 10 µM [8] was 90.6% and the IC50 [9] was 1020 nM. It also gave a Tmax [10] of 2.08 h, a half-life [11] of 1.72 h and an IC50 [12] of 13500 nM. The remaining at 2 h, 10 µM [13] was 76.6%, the IC50 [14] was 3780 nM and the remaining at 2 h, 10 µM [15] was 95.4%. The Activity [16] was “Toxic”, the IC50 [17] was 11300 nM and the Activity [18] was “Non-Toxic”. For the same compound, the clearance [19] was 2.07 mL/min/kg, the half-life [20] was 3.35 h and the IC50 [21] was 12400 nM. It also gave an IC50 [22] of 0.07 nM, an IC50 [23] of 1510 nM and a Papp A→B at 1 h, 5 µM [24] of 14.2 ×10⁻⁶ cm/s. The Cmax [25] was 96.9 ng/mL, the IC50 [26] was 2 nM and the IC50 [27] was 910 nM.
